Published values of several laboratories.
Protocols differ between the studies behind these lines.
SIRT3: NAD-dependent protein deacetylase sirtuin-3, mitochondrial (SIRT3, Homo sapiens, UniProt Q9NTG7)
PTGS1: Prostaglandin G/H synthase 1 (PTGS1, Ovis aries, UniProt P05979)
Ar: Androgen receptor (Ar, Rattus norvegicus, UniProt P15207)
AGTR2: Type-2 angiotensin II receptor (AGTR2, Homo sapiens, UniProt P50052)

| Structure (SMILES) | target | assay | system | conditions | inhibition [%] |
| --- | --- | --- | --- | --- | --- |
| CC(=S)NCCCC[C@H](NC(=O)OCc1ccccc1)C(=O)N[C@@H](Cc1c[nH]c2ccccc12)C(=O)N[C@@H](CCCCN)C(N)=O | SIRT3 | enzyme activity, inhibitor | – | 10 µM | 59 |
| CN1CCN(CCCOc2ccc(=O)n(-c3ccc(Cl)c(Cl)c3)n2)CC1 | Transient receptor potential cation channel subfamily V member 1 (TRPV1, Homo sapiens, UniProt Q8NER1) | ligand displacement | – | 1 µM | 17.1 |
| Oc1cccc(Nc2nc(-c3ccc(F)cc3F)cs2)c1 | Sodium-dependent serotonin transporter (SLC6A4, Homo sapiens, UniProt P31645) | cell-free assay | – | 10 µM | -7.7 |
| O=C(NC1CCC1)[C@H](Cc1c[nH]c2ccccc12)NC(=O)[C@H](CCCCNC(=S)NCc1cc(O)no1)NS(=O)(=O)c1cccc(F)c1 | SIRT3 | enzyme activity, inhibitor | – | 30 µM | 6 |
| Cc1ccc(C(=O)Nc2ccc(S(=O)(=O)O)c3cc(S(=O)(=O)O)cc(S(=O)(=O)O)c23)cc1NC(=O)c1cccc(NC(=O)Nc2cccc(C(=O)Nc3cc(C(=O)Nc4ccc(S(=O)(=O)O)c5cc(S(=O)(=O)O)cc(S(=O)(=O)O)c45)ccc3C)c2)c1 | SIRT3 | enzyme activity, inhibitor | – | 100 µM | 6 |
| O=C(NC1CCC1)[C@H](Cc1c[nH]c2ccccc12)NC(=O)[C@H](CCCCNC(=S)NCc1n[nH]c(=S)o1)NS(=O)(=O)c1cccc(F)c1 | SIRT3 | enzyme activity, inhibitor | – | 30 µM | 12 |
| O=C(Nc1ccc(F)cc1)Nc1cccc(C(=O)Nc2ccc3[nH]ncc3c2)c1 | BDNF/NT-3 growth factors receptor (NTRK2, Homo sapiens, UniProt Q16620) | enzyme activity, inhibitor, FRET | – | 1 µM | 16.8 |
| C[C@@H]1O[C@@H](OC[C@H]2O[C@@H](O[C@H]3[C@H](Oc4c(-c5ccc(O)cc5)oc5cc(O)cc(O)c5c4=O)O[C@H](CO)[C@@H](O)[C@@H]3O)[C@H](O)[C@@H](O)[C@@H]2O)[C@H](O)[C@H](O)[C@H]1O | PTGS1 | enzyme activity, inhibitor, absorbance | – | 50 µM | 53.3 |
| CNc1cc(Oc2cc(C(=O)Nc3cc(N4CCN(C)CC4)cc(C(F)(F)F)c3)ccc2C)ncn1 | STE20-related kinase adapter protein alpha (STRADA, Homo sapiens, UniProt Q7RTN6) | target engagement in cells, inhibitor, chemoproteomics | Huh-7 | 1 µM | -86.8 |
| C[C@@H]1O[C@@H](O[C@H]2[C@H](Oc3c(-c4ccc(O)cc4)oc4cc(O)cc(O)c4c3=O)O[C@H](CO[C@@H]3O[C@H](CO)[C@@H](O)[C@H](O)[C@H]3O)[C@@H](O)[C@@H]2O)[C@H](O)[C@H](O)[C@H]1O | PTGS1 | enzyme activity, inhibitor, absorbance | – | 50 µM | 76.2 |
| CCCCC[C@H]1CC(=O)c2cc(Cl)cc(Br)c2O1 | SIRT3 | enzyme activity, inhibitor, fluorescence | – | 200 µM | 3.9 |
| CCCCCCCCCCCCNC(=S)NCCCC[C@H](NC(=O)OCc1ccccc1)C(=O)N[C@@H](Cc1c[nH]c2ccccc12)C(=O)N[C@@H](CCC(=O)O)C(N)=O | SIRT3 | enzyme activity, inhibitor | – | 10 µM | 21 |
| O=c1cc(-c2ccccc2)oc2c(Br)cc(Cl)cc12 | SIRT3 | enzyme activity, inhibitor, fluorescence | – | 200 µM | 12 |
| Cn1c(CNC(=S)NCCCC[C@H](NS(=O)(=O)c2cccc(F)c2)C(=O)N[C@@H](Cc2c[nH]c3ccccc23)C(=O)NC2CCC2)n[nH]c1=S | SIRT3 | enzyme activity, inhibitor | – | 30 µM | 51 |
| CCCCCCCCCCCCNC(=S)NCCCC[C@H](NC(=O)C1CCCCC1)C(=O)N[C@H](C)C(=O)N[C@@H](CCCNC(=N)N)C(N)=O | SIRT3 | enzyme activity, inhibitor | – | 10 µM | 41 |
| O=C(Nc1ccc(S(=O)(=O)N2CCC(Cl)CC2)cc1)c1ccc([N+](=O)[O-])o1 | Ar | ligand displacement, radioligand | – | 10 µM | 8 |
| CN(C)C1CCN(CC#Cc2nn(C3CCCC3)c3nc(NCc4ccccc4)ncc23)C1 (centres unmarked) | Activin receptor type-1B (ACVR1B, Homo sapiens, UniProt P36896) | enzyme activity, inhibitor, FRET | – | 1 µM | 5 |
| O=c1c(O[C@@H]2O[C@H](CO)[C@@H](O)[C@H](O)[C@H]2O)c(-c2ccc(O)cc2)oc2cc(O[C@@H]3O[C@H](CO)[C@@H](O)[C@H](O)[C@H]3O)cc(O)c12 | PTGS1 | enzyme activity, inhibitor, absorbance | – | 50 µM | 62.9 |

| Structure (SMILES) | target | assay | system | conditions | inhibition [%] |
| --- | --- | --- | --- | --- | --- |
| CCCCCCCCCCCCNC(=S)NCCCC[C@H](NC(=O)OCc1ccccc1)C(=O)N[C@@H](C)C(=O)N[C@@H](CCCNC(=N)N)C(N)=O | SIRT3 | enzyme activity, inhibitor | – | 1 µM | 20 |
| CCN(Cc1ccccc1C(F)(F)F)C(=O)C1CCN(S(=O)(=O)c2ccc3[nH]ncc3c2)CC1 | Ar | ligand displacement, radioligand | – | 10 µM | 11 |
| CCCCCCCCCCCCNC(=S)NCCCC[C@H](NC(=O)OCc1ccccc1)C(=O)N[C@@H](Cc1c[nH]c2ccccc12)C(=O)N[C@@H](CCNC(=N)N)C(N)=O | SIRT3 | enzyme activity, inhibitor | – | 10 µM | 48 |
| CCCCCC1C=Cc2cc(Cl)cc(Br)c2O1 (centres unmarked) | SIRT3 | enzyme activity, inhibitor, fluorescence | – | 200 µM | 2 |
| CCCCCCCCCCCCNC(=S)NCCCC[C@H](NC(=O)OCc1ccccc1)C(=O)N[C@@H](Cc1c[nH]c2ccccc12)C(=O)N[C@@H](CCCCN)C(N)=O | SIRT3 | enzyme activity, inhibitor | – | 10 µM | 21 |
| C[C@@H]1O[C@@H](OC[C@H]2O[C@@H](Oc3c(-c4ccc(O)cc4)oc4cc(O)cc(O)c4c3=O)[C@H](O[C@@H]3O[C@H](CO)[C@@H](O)[C@H](O)[C@H]3O)[C@@H](O)[C@@H]2O)[C@H](O)[C@H](O)[C@H]1O | PTGS1 | enzyme activity, inhibitor, absorbance | – | 50 µM | 72.6 |
| O=C(c1ccc(Cl)cc1)N(Cc1ccccc1)C1CCCCC1 | AGTR2 | cell-free assay | – | 10 µM | 4.4 |
| CCCCCC1CC(=O)c2cc(F)cc(F)c2O1 (centres unmarked) | SIRT3 | enzyme activity, inhibitor, fluorescence | – | 200 µM | 9.6 |
| O=C(COc1ccc2cc(C(=O)Nc3ccccc3)ccc2c1)NCc1ccc(O)c(O)c1 | Signal transducer and activator of transcription 5A, SH2 (Homo sapiens, UniProt P42229) | ligand displacement, FP | – | 100 µM | 1 |
| CCCCCC1CC(=O)c2cc(OC)ccc2O1 (centres unmarked) | SIRT3 | enzyme activity, inhibitor, fluorescence | – | 200 µM | 9.5 |
| COc1ccc2c(c1)C(CC(=O)O)=C/C2=C\c1ccc(-c2ccccc2)cc1 | PTGS1 | enzyme activity, inhibitor | – | 4 µM | 49 |
| CCCC1CC(=O)c2cc(Cl)cc(Br)c2O1 (centres unmarked) | SIRT3 | enzyme activity, inhibitor, fluorescence | – | 200 µM | 7 |
| COc1cc(NC(C)=O)c(Cl)cc1C(=O)Nc1nccs1 | AGTR2 | cell-free assay | – | 10 µM | 2.7 |
| CCCCCCCC1CC(=O)c2cc(Cl)cc(Br)c2O1 (centres unmarked) | SIRT3 | enzyme activity, inhibitor, fluorescence | – | 200 µM | 8.3 |
| O=C1CC(CCNC(=S)NCCCC[C@H](NS(=O)(=O)c2cccc(F)c2)C(=O)N[C@@H](Cc2c[nH]c3ccccc23)C(=O)NC2CCC2)=NO1 | SIRT3 | enzyme activity, inhibitor | – | 10 µM | 40 |
| CCCCCCCCCCCCNC(=S)NCCCC[C@H](NS(C)(=O)=O)C(=O)N[C@H](C)C(=O)N[C@@H](CCCNC(=N)N)C(=O)O | SIRT3 | enzyme activity, inhibitor | – | 100 µM | 34 |
| CCCCCC1CC(=O)c2ccc(F)cc2O1 (centres unmarked) | SIRT3 | enzyme activity, inhibitor, fluorescence | – | 200 µM | 2.2 |
